Source: ChEMBL document CHEMBL1145212, “Fluorinated diaryl sulfides as serotonin transporter ligands: synthesis, structure-activity relationship study, and in vivo evaluation of fluorine-18-labeled compounds as PET imaging agents” (J Med Chem, 2005)

Columns and labels:
Rattus norvegicus [1] = species on record: Rattus norvegicus; assay: Regional uptake of [18F]-AFA in hypothalamus of rat pretreated with compound 7f; n=3; format: functional, organism-based; conditions: tested as the 18F-labelled form
Rattus norvegicus [2] = species on record: Rattus norvegicus; assay: Regional uptake of [18F]-AFA in blood of rat pretreated with compound citalopram; n=3; format: functional, organism-based; conditions: tested as the 18F-labelled form
In short: (§1)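 Male Sprague-Dawley rats, three per group, received blocker (2 mg/kg iv in saline) or saline only (controls) 10–15 min before about 20 µCi of tail-vein F-18 radioligand. Killed 60 min after tracer. Blood and brain regions weighed and gamma-counted. %ID/g was decay- and tail-corrected; mean ± SD.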

Rattus norvegicus [3] = species on record: Rattus norvegicus; assay: Regional uptake of [18F]AFA in blood of rat pretreated with compound nisoxetine; n=3; format: functional, organism-based; conditions: tested as the 18F-labelled form; in short: as §1
Rattus norvegicus [4] = species on record: Rattus norvegicus; assay: Regional uptake of [18F]AFA in frontal cortex of rat pretreated with compound 7f; n=3; format: functional, organism-based; conditions: tested as the 18F-labelled form
Rattus norvegicus [5] = species on record: Rattus norvegicus; assay: Regional uptake of [18F]-AFA in striatum of rat pretreated with compound GBR-12935; n=3; format: functional, organism-based; conditions: tested as the 18F-labelled form; in short: as §1
Rattus norvegicus [6] = species on record: Rattus norvegicus; assay: Regional uptake of [18F]AFA in thalamus of rat pretreated with compound GBR-12935; n=3; format: functional, organism-based; conditions: tested as the 18F-labelled form; in short: as §1
Rattus norvegicus [7] = species on record: Rattus norvegicus; assay: Regional uptake of [18F]AFA in striatum of rat pretreated with compound citalopram; n=3; format: functional, organism-based; conditions: tested as the 18F-labelled form; in short: as §1
Rattus norvegicus [8] = species on record: Rattus norvegicus; assay: Regional uptake of [18F]AFA in striatum of rat pretreated with compound nisoxetine; n=3; format: functional, organism-based; conditions: tested as the 18F-labelled form; in short: as §1
Rattus norvegicus [9] = species on record: Rattus norvegicus; assay: Regional uptake of [18F]AFA in thalamus of rat pretreated with compound citalopram; n=3; format: functional, organism-based; conditions: tested as the 18F-labelled form; in short: as §1
Rattus norvegicus [10] = species on record: Rattus norvegicus; assay: Regional uptake of [18F]AFA in thalamus of rat pretreated with compound nisoxetine; n=3; format: functional, organism-based; conditions: tested as the 18F-labelled form; in short: as §1
Rattus norvegicus [11] = species on record: Rattus norvegicus; assay: Regional uptake of [18F]AFA in hippocampus of rat pretreated with compound GBR-12935; n=3; format: functional, organism-based; conditions: tested as the 18F-labelled form; in short: as §1
Rattus norvegicus [12] = species on record: Rattus norvegicus; assay: Regional uptake of [18F]AFA in cerebellum of rat pretreated with compound citalopram; n=3; format: functional, organism-based; conditions: tested as the 18F-labelled form; in short: as §1
Rattus norvegicus [13] = species on record: Rattus norvegicus; assay: Regional uptake of [18F]AFA in cerebellum of rat pretreated with compound nisoxetine; n=3; format: functional, organism-based; conditions: tested as the 18F-labelled form; in short: as §1
Rattus norvegicus [14] = species on record: Rattus norvegicus; assay: Regional uptake of [18F]AFA in hypothalamus of rat pretreated with compound GBR-12935; n=3; format: functional, organism-based; conditions: tested as the 18F-labelled form; in short: as §1
Rattus norvegicus [15] = species on record: Rattus norvegicus; assay: Regional uptake of [18F]AFA in hippocampus of rat pretreated with compound citalopram; n=3; format: functional, organism-based; conditions: tested as the 18F-labelled form; in short: as §1
Rattus norvegicus [16] = species on record: Rattus norvegicus; assay: Regional uptake of [18F]AFA in hippocampus of rat pretreated with compound nisoxetine; n=3; format: functional, organism-based; conditions: tested as the 18F-labelled form; in short: as §1
Rattus norvegicus [17] = species on record: Rattus norvegicus; assay: Regional uptake of [18F]AFA in frontal cortex of rat pretreated with compound GBR-12935; n=3; format: functional, organism-based; conditions: tested as the 18F-labelled form; in short: as §1
Rattus norvegicus [18] = species on record: Rattus norvegicus; assay: Regional uptake of [18F]-AFA in hypothalamus of rat pretreated with compound nisoxetine; n=3; format: functional, organism-based; conditions: tested as the 18F-labelled form; in short: as §1
Rattus norvegicus [19] = species on record: Rattus norvegicus; assay: Regional uptake of [18F]AFA in frontal cortex of rat pretreated with compound citalopram; n=3; format: functional, organism-based; conditions: tested as the 18F-labelled form; in short: as §1
Rattus norvegicus [20] = species on record: Rattus norvegicus; assay: Regional uptake of [18F]AFA in frontal cortex of rat pretreated with compound nisoxetine; n=3; format: functional, organism-based; conditions: tested as the 18F-labelled form; in short: as §1
[21] = biological target: Sodium-dependent serotonin transporter (Homo sapiens, UniProt P31645); assay: In vitro displacement of [3H]paroxetine from human serotonin transporter expressed in HEK293 cells; format: cell-based
Sequence of Sodium-dependent serotonin transporter (P31645 whole entry): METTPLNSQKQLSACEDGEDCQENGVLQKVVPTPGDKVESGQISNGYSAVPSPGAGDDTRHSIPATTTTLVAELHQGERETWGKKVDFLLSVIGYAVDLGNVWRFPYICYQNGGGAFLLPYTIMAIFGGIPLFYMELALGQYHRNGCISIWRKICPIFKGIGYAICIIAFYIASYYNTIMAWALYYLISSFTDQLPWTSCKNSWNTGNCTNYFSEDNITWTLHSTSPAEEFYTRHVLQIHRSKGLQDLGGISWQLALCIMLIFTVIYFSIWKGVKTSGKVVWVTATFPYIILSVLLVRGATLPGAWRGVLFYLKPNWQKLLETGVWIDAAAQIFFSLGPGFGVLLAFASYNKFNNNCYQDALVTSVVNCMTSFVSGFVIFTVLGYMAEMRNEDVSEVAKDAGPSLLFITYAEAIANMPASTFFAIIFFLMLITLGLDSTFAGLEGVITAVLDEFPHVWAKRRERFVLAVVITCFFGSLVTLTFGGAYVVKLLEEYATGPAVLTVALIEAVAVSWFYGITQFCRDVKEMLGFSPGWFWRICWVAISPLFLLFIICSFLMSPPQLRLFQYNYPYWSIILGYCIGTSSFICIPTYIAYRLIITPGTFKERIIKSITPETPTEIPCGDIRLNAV

Rattus norvegicus [22] = species on record: Rattus norvegicus; assay: Regional uptake of [18F]AFA in cerebellum of rat pretreated with compound GBR-12935; n=3; format: functional, organism-based; conditions: tested as the 18F-labelled form; in short: as §1
Rattus norvegicus [23] = species on record: Rattus norvegicus; assay: Regional uptake of [18F]AFA in hypothalamus of rat pretreated with compound citalopram; n=3; format: functional, organism-based; conditions: tested as the 18F-labelled form; in short: as §1
Rattus norvegicus [24] = species on record: Rattus norvegicus; assay: Regional uptake of [18F]AFP in thalamus of rat pretreated with compound 7f; n=3; conditions: tested as the 18F-labelled form
Rattus norvegicus [25] = species on record: Rattus norvegicus; assay: Regional uptake of [18F]-AFP in striatum of rat pretreated with compound 7f; n=3; conditions: tested as the 18F-labelled form

CN(C)Cc1ccccc1Sc1ccc(CCCF)cc1N
Uptake (Rattus norvegicus [1]): 0.1 %ID/g
Uptake (Rattus norvegicus [2]): 0.09 %ID/g
Uptake (Rattus norvegicus [3]): 0.08 %ID/g
Uptake (Rattus norvegicus [4]): 0.08 %ID/g
Uptake (Rattus norvegicus [5]): 0.17 %ID/g
Uptake (Rattus norvegicus [6]): 0.18 %ID/g
Uptake (Rattus norvegicus [7]): 0.12 %ID/g
Uptake (Rattus norvegicus [8]): 0.13 %ID/g
Uptake (Rattus norvegicus [9]): 0.15 %ID/g
Uptake (Rattus norvegicus [10]): 0.15 %ID/g
Uptake (Rattus norvegicus [11]): 0.16 %ID/g
Uptake (Rattus norvegicus [12]): 0.08 %ID/g
Uptake (Rattus norvegicus [13]): 0.08 %ID/g
Uptake (Rattus norvegicus [14]): 0.17 %ID/g
Uptake (Rattus norvegicus [15]): 0.11 %ID/g
Uptake (Rattus norvegicus [16]): 0.16 %ID/g
Uptake (Rattus norvegicus [17]): 0.15 %ID/g
Uptake (Rattus norvegicus [18]): 0.15 %ID/g
Uptake (Rattus norvegicus [19]): 0.16 %ID/g
Uptake (Rattus norvegicus [20]): 0.13 %ID/g
Ki [21]: 3.58 nM
Uptake (Rattus norvegicus [22]): 0.09 %ID/g
Uptake (Rattus norvegicus [23]): 0.13 %ID/g
Uptake (Rattus norvegicus [24]): 0.1 %ID/g
Uptake (Rattus norvegicus [25]): 0.08 %ID/g
